Test results published in ChEMBL document CHEMBL1135761, “Discovery of further pyrrolidine trans-lactams as inhibitors of human neutrophil elastase (HNE) with potential as development candidates and the crystal structure of HNE complexed with an inhibitor (GW475151)” (J Med Chem, 2002).

Test system: not listed separately
Experiment: Pharmacokinetic parameter Varea in dog was reported in Cassette dosage
Format: ADME, organism-based, Canis lupus familiaris
Details: in vivo, read-out: Varea
Procedure, shortened: (§1)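 Dog cassette: the set of compounds was given intravenously into the femoral vein to a beagle dog at 0.2 mg/kg body weight per compound. Jugular blood was sampled from 5 min to 24 h postdose. Plasma was prepared by solid phase extraction, then analysed by HPLC with single ion monitoring MS using 0.1% formic acid in water:methanol (70:30).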

Row | Compound | Vd [L/kg]
1 | CC(C)[C@@H]1C(=O)N(S(C)(=O)=O)[C@@H]2CCN(C(=O)c3ccc(CN(C)C(C)C)c(Br)c3)[C@H]21 | 4.4
2 | CC(C)C1C(=O)N(S(C)(=O)=O)C2CCN(C(=O)c3ccc(CNC4CC4)cc3)C12 (stereo not drawn) | 4.3

Test system: not listed separately
Experiment: Pharmacokinetic parameter Varea in dog was reported in Discrete dosage
Format: ADME, organism-based, Canis lupus familiaris
Details: in vivo, read-out: Varea

Row | Compound | Vd [L/kg]
3 | CC(C)C1C(=O)N(S(C)(=O)=O)C2CCN(C(=O)c3ccc(CNC4CC4)cc3)C12 (stereo not drawn) | 3.8

Test system: not listed separately
Experiment: pharmacokinetic parameter volume of distribution (Vd) was reported in dog after intravenous administration
Format: ADME, organism-based, Canis lupus familiaris
Details: in vivo, read-out: Vd area

Row | Compound | Vd [L/kg]
4 | CC(C)[C@@H]1C(=O)N(S(C)(=O)=O)[C@@H]2CCN(C(=O)c3coc(CN4CCCC4)n3)[C@H]21.Cl | 3.4

Test system: not listed separately
Experiment: Pharmacokinetic parameter Tmax was reported in dog after intravenous administration
Format: ADME, organism-based, Canis lupus familiaris
Details: in vivo

Row | Compound | Tmax [min]
5 | CC(C)[C@@H]1C(=O)N(S(C)(=O)=O)[C@@H]2CCN(C(=O)c3coc(CN4CCCC4)n3)[C@H]21.Cl | 1.8

Test system: not listed separately
Experiment: Half life time in dog was reported in Discrete dosage
Format: ADME, organism-based, Canis lupus familiaris
Details: in vivo

Row | Compound | half-life [min]
6 | CC(C)C1C(=O)N(S(C)(=O)=O)C2CCN(C(=O)c3ccc(CNC4CC4)cc3)C12 (stereo not drawn) | 30

Test system: not listed separately
Experiment: Half life time in dog was reported in cassette dosage
Format: ADME, organism-based, Canis lupus familiaris
Details: in vivo
Procedure, shortened: as §1

Row | Compound | half-life [min]
7 | CC(C)[C@@H]1C(=O)N(S(C)(=O)=O)[C@@H]2CCN(C(=O)c3ccc(CN(C)C(C)C)c(Br)c3)[C@H]21 | 18
8 | CC(C)C1C(=O)N(S(C)(=O)=O)C2CCN(C(=O)c3ccc(CNC4CC4)cc3)C12 (stereo not drawn) | 30

Test system: not listed separately
Experiment: Oral bioavailability in dog
Format: ADME, organism-based, Canis lupus familiaris
Details: in vivo

Row | Compound | bioavailability [%]
9 | CC(C)[C@@H]1C(=O)N(S(C)(=O)=O)[C@@H]2CCN(C(=O)c3coc(CN4CCCC4)n3)[C@H]21.Cl | 100

Test system: not listed separately
Experiment: Oral bioavailability in rat
Format: ADME, organism-based
Details: in vivo
Procedure, shortened: (§2)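 Rats were dosed with the hydrochloride salt at 2 mg/kg intravenously and orally. Plasma pharmacokinetic parameters were derived from each route, and F was taken from the oral versus intravenous exposure. Some rat data were normalized from a 2.4 to a 2 mg/kg dose.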

Row | Compound | bioavailability [%]
10 | CC(C)[C@@H]1C(=O)N(S(C)(=O)=O)[C@@H]2CCN(C(=O)c3coc(CN4CCCC4)n3)[C@H]21.Cl | 24

Test system: not listed separately
Experiment: Pharmacokinetic parameter Tmax was reported in dog after oral administration
Format: ADME, organism-based, Canis lupus familiaris
Details: in vivo

Row | Compound | Tmax [min]
11 | CC(C)[C@@H]1C(=O)N(S(C)(=O)=O)[C@@H]2CCN(C(=O)c3coc(CN4CCCC4)n3)[C@H]21.Cl | 30

Test system: not listed separately
Experiment: pharmacokinetic parameter volume of distribution (Vd) was reported in rat after intravenous administration
Format: ADME, organism-based
Details: in vivo, read-out: Vd area
Procedure, shortened: as §2

Row | Compound | Vd [L/kg]
12 | CC(C)[C@@H]1C(=O)N(S(C)(=O)=O)[C@@H]2CCN(C(=O)c3coc(CN4CCCC4)n3)[C@H]21.Cl | 2.6

Test system: Canis familiaris
Experiment: pharmacokinetic parameter area under the curve (AUC) was reported in dog after intravenous administration
Format: ADME, organism-based, Canis lupus familiaris
Details: in vivo

Row | Compound | AUC [ng·h/mL]
13 | CC(C)[C@@H]1C(=O)N(S(C)(=O)=O)[C@@H]2CCN(C(=O)c3coc(CN4CCCC4)n3)[C@H]21.Cl | 286

Test system: Canis familiaris
Experiment: pharmacokinetic parameter area under the curve (AUC) was reported in dog after oral administration
Format: ADME, organism-based, Canis lupus familiaris
Details: in vivo

Row | Compound | AUC [ng·h/mL]
14 | CC(C)[C@@H]1C(=O)N(S(C)(=O)=O)[C@@H]2CCN(C(=O)c3coc(CN4CCCC4)n3)[C@H]21.Cl | 308

Test system: Rattus norvegicus
Experiment: pharmacokinetic parameter area under the curve (AUC) was reported in rat after intravenous administration
Format: ADME, organism-based
Details: in vivo
Procedure, shortened: as §2

Row | Compound | AUC [ng·h/mL]
15 | CC(C)[C@@H]1C(=O)N(S(C)(=O)=O)[C@@H]2CCN(C(=O)c3coc(CN4CCCC4)n3)[C@H]21.Cl | 392

Test system: Rattus norvegicus
Experiment: pharmacokinetic parameter area under the curve (AUC) was reported in rat after oral administration
Format: ADME, organism-based
Details: in vivo
Procedure, shortened: as §2

Row | Compound | AUC [ng·h/mL]
16 | CC(C)[C@@H]1C(=O)N(S(C)(=O)=O)[C@@H]2CCN(C(=O)c3coc(CN4CCCC4)n3)[C@H]21.Cl | 93

Test system: not listed separately
Experiment: half life was reported in dog after intravenous administration
Format: ADME, organism-based, Canis lupus familiaris
Details: in vivo

Row | Compound | half-life [min]
17 | CC(C)[C@@H]1C(=O)N(S(C)(=O)=O)[C@@H]2CCN(C(=O)c3coc(CN4CCCC4)n3)[C@H]21.Cl | 60

Test system: not listed separately
Experiment: half life was reported in dog after oral administration
Format: ADME, organism-based, Canis lupus familiaris
Details: in vivo

Row | Compound | half-life [min]
18 | CC(C)[C@@H]1C(=O)N(S(C)(=O)=O)[C@@H]2CCN(C(=O)c3coc(CN4CCCC4)n3)[C@H]21.Cl | 84

Test system: not listed separately
Experiment: half life was reported in rat after intravenous administration
Format: ADME, organism-based
Details: in vivo
Procedure, shortened: as §2

Row | Compound | half-life [min]
19 | CC(C)[C@@H]1C(=O)N(S(C)(=O)=O)[C@@H]2CCN(C(=O)c3coc(CN4CCCC4)n3)[C@H]21.Cl | 24

Test system: not listed separately
Experiment: half life was reported in rat after oral administration
Format: ADME, organism-based
Details: in vivo
Procedure, shortened: as §2

Row | Compound | half-life [min]
20 | CC(C)[C@@H]1C(=O)N(S(C)(=O)=O)[C@@H]2CCN(C(=O)c3coc(CN4CCCC4)n3)[C@H]21.Cl | 78

Test system: not listed separately
Experiment: Pharmacokinetic parameter Cmax was reported after in dog oral administration
Format: ADME, organism-based, Canis lupus familiaris
Parameters: route oral
Details: in vivo

Row | Compound | Cmax [ng/mL]
21 | CC(C)[C@@H]1C(=O)N(S(C)(=O)=O)[C@@H]2CCN(C(=O)c3coc(CN4CCCC4)n3)[C@H]21.Cl | 138

Test system: not listed separately
Experiment: Pharmacokinetic parameter Cmax was reported after in rat oral administration
Format: ADME, organism-based
Parameters: route oral
Details: in vivo
Procedure, shortened: as §2

Row | Compound | Cmax [ng/mL]
22 | CC(C)[C@@H]1C(=O)N(S(C)(=O)=O)[C@@H]2CCN(C(=O)c3coc(CN4CCCC4)n3)[C@H]21.Cl | 147

Test system: not listed separately
Experiment: Pharmacokinetic parameter Tmax was reported in rat after oral administration
Format: ADME, organism-based
Details: in vivo
Procedure, shortened: as §2

Row | Compound | Tmax [min]
23 | CC(C)[C@@H]1C(=O)N(S(C)(=O)=O)[C@@H]2CCN(C(=O)c3coc(CN4CCCC4)n3)[C@H]21.Cl | 15

Test system: not listed separately
Experiment: Pharmacokinetic parameter clearance in dog was reported in Cassette dosage
Format: ADME, organism-based, Canis lupus familiaris
Details: plasma, read-out: Clp
Procedure, shortened: as §1

Row | Compound | clearance [mL/min/kg]
24 | CC(C)[C@@H]1C(=O)N(S(C)(=O)=O)[C@@H]2CCN(C(=O)c3ccc(CN(C)C(C)C)c(Br)c3)[C@H]21 | 176
25 | CC(C)C1C(=O)N(S(C)(=O)=O)C2CCN(C(=O)c3ccc(CNC4CC4)cc3)C12 (stereo not drawn) | 97

Test system: not listed separately
Experiment: Pharmacokinetic parameter clearance in dog was reported in Discrete dosage
Format: ADME, organism-based, Canis lupus familiaris
Details: plasma, read-out: Clp

Row | Compound | clearance [mL/min/kg]
26 | CC(C)C1C(=O)N(S(C)(=O)=O)C2CCN(C(=O)c3ccc(CNC4CC4)cc3)C12 (stereo not drawn) | 94

Target: T1, Cathepsin G (Homo sapiens, UniProt P08311)
T1 sequence (P08311 whole entry): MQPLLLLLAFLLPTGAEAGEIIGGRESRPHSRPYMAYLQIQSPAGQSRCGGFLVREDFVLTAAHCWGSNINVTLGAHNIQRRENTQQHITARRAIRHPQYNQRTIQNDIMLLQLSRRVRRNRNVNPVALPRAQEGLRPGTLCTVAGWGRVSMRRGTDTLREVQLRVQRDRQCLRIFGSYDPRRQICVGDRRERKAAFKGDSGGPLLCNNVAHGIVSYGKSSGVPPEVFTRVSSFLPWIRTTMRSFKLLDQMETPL
Experiment: The compound was evaluated for its inhibitory activity against cathepsin G using selectivity assay
Details: not given

Row | Compound | IC50 [µM]
27 | CC(C)[C@@H]1C(=O)N(S(C)(=O)=O)[C@@H]2CCN(C(=O)c3coc(CN4CCCC4)n3)[C@H]21.Cl | > 100

Target: Chymotrypsinogen A (Bos taurus, UniProt P00766)
Experiment: The compound was evaluated for its inhibitory activity against Chymotrypsinogen using selectivity assay
Details: not given
Procedure, shortened: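 Selectivity counter-screen against chymotrypsin, run essentially per an earlier published protocol; inhibitor preincubated with enzyme for 15 min before activity read-out.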

Row | Compound | IC50 [µM]
28 | CC(C)[C@@H]1C(=O)N(S(C)(=O)=O)[C@@H]2CCN(C(=O)c3coc(CN4CCCC4)n3)[C@H]21.Cl | 3

Target: Serine protease 1 (Homo sapiens, UniProt P07477)
Sequence (P07477 whole entry): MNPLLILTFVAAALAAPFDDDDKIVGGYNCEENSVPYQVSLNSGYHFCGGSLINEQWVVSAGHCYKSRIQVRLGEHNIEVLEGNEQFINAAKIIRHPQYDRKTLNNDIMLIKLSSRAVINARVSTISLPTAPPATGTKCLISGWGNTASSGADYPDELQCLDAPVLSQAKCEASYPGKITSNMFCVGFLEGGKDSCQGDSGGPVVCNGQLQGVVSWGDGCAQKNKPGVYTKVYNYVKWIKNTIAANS
Experiment: The compound was evaluated for its inhibitory activity against trypsin using selectivity assay
Details: not given

Row | Compound | IC50 [µM]
29 | CC(C)[C@@H]1C(=O)N(S(C)(=O)=O)[C@@H]2CCN(C(=O)c3coc(CN4CCCC4)n3)[C@H]21.Cl | > 100

Test system: not listed separately
Experiment: Pharmacokinetic parameter Tmax was reported in rat after intravenous administration
Format: ADME, organism-based
Details: in vivo
Procedure, shortened: as §2

Row | Compound | Tmax [min]
30 | CC(C)[C@@H]1C(=O)N(S(C)(=O)=O)[C@@H]2CCN(C(=O)c3coc(CN4CCCC4)n3)[C@H]21.Cl | 1.8

Target: T2, Neutrophil elastase (Homo sapiens) (UniProt P08246)
T2 sequence (whole entry): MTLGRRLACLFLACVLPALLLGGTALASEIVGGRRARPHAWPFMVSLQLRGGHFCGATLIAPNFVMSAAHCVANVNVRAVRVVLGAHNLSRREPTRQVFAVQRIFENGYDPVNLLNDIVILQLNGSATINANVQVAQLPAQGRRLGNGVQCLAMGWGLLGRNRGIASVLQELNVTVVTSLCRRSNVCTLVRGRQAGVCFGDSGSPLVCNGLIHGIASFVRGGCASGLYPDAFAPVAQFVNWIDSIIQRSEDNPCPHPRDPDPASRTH
Details: Canis lupus familiaris; 2 mg/kg

Row | Compound | inhibition [%]
31 | CC(C)[C@@H]1C(=O)N(S(C)(=O)=O)[C@@H]2CCN(C(=O)c3coc(CN4CCCC4)n3)[C@H]21.Cl | 100

Target: T2, Neutrophil elastase (Homo sapiens)
Details: Canis lupus familiaris; Blood; 2 mg/kg

Row | Compound | inhibition [%]
32 | CC(C)[C@@H]1C(=O)N(S(C)(=O)=O)[C@@H]2CCN(C(=O)c3coc(CN4CCCC4)n3)[C@H]21.Cl | 100

Target: T2, Neutrophil elastase (Homo sapiens)
Details: not given

Row | Compound | k on [M⁻¹ s⁻¹]
33 | CC(C)[C@@H]1C(=O)N(S(C)(=O)=O)[C@@H]2CCN(C(=O)c3coc(CN4CCCC4)n3)[C@H]21.Cl | 30500
